Laboratory results as given in ChEMBL document CHEMBL1140228, “Identification of small molecular weight inhibitors of Src homology 2 domain-containing tyrosine phosphatase 2 (SHP-2) via in silico database screening combined with experimental assay” (J Med Chem, 2008).
Positions count from the first letter of the chain named. Activity calls are given as the source filed them. No cut-off for these calls is given here.

Experiments:
[1] = target: T1, Tyrosine-protein phosphatase non-receptor type 11 (Homo sapiens) (UniProt Q06124); assay: Inhibition of GST-tagged SHP2 at 100 uM
T1 sequence (whole entry): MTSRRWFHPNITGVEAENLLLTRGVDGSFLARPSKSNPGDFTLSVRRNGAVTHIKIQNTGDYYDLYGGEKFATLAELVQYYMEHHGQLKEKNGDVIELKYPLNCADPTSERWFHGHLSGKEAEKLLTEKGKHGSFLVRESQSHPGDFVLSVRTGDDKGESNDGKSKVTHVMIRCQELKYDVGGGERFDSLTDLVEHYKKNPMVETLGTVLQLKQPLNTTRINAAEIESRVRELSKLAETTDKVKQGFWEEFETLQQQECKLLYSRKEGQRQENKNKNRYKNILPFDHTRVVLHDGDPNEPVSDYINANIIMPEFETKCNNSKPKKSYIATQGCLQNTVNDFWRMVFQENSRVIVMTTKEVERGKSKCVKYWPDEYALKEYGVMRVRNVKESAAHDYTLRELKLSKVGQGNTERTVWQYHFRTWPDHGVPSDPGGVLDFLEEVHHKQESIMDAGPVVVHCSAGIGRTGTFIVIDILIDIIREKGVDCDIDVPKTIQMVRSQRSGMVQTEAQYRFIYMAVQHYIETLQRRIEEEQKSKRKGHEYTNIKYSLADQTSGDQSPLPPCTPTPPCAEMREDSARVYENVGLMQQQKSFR
Summary of the method: (§1)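 GST-SHP-2 PTP domain (0.5 μg) preincubated 30 min at room temperature with compound or DMSO in 25 mM Tris-HCl pH 7.4, 50 mM NaCl, 5 mM DTT, 2.5 mM EDTA. Orthovanadate (100 μM) served as positive control.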

[2] = target: T1, Tyrosine-protein phosphatase non-receptor type 11 (Homo sapiens); assay: Inhibition of GST-tagged SHP2; summary of the method: as §1
[3] = target: T2, Tyrosine-protein phosphatase non-receptor type 11 (Mus musculus) (UniProt P35235); assay: Inhibition of EGF-induced SHP2 activation in mouse embryonic fibroblasts by immunocomplex phosphatase assay
T2 sequence (whole entry): T1 sequence (whole entry) with M450V, A550V, K590R
Summary of the method: (§2)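 WT or SHP-2 D61G/D61G knock-in MEFs starved overnight in serum-free medium, compound (100 μM) for the last 1 h, then EGF 10 min (50 ng/mL in methods, 20 ng/mL in legend). RIPA lysates (500 μg) immunoprecipitated with anti-SHP-2, washed in HNTG, then assayed by malachite green phosphatase assay.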

[4] = tested on: T3, Tyrosine-protein phosphatase non-receptor type 11 (Mus musculus), P35235 [D61G]; assay: Inhibition of EGF-induced SHP2 D61G mutant activation in mouse embryonic fibroblasts by immunocomplex phosphatase assay; summary of the method: as §2
T3 sequence (whole entry): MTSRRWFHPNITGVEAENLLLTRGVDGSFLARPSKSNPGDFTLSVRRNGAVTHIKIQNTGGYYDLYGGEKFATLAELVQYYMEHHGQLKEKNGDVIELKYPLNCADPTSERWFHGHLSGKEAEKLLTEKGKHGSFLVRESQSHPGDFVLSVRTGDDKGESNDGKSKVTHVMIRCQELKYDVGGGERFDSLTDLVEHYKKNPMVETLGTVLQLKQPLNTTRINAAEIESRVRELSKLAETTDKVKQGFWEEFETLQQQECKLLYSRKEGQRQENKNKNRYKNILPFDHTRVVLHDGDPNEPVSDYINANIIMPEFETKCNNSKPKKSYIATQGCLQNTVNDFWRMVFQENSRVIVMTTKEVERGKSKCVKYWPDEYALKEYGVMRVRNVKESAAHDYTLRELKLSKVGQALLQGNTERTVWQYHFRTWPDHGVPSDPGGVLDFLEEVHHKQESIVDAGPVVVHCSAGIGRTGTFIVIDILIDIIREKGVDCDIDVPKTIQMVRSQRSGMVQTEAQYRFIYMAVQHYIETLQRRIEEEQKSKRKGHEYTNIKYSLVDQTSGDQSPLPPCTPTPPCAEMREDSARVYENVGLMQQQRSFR

[5] = target: T2, Tyrosine-protein phosphatase non-receptor type 11 (Mus musculus); assay: Inhibition of SHP2 assessed as blockade of IL3-induced ERK1/ERK2 activation in mouse Ba/F3 cells by immunoblotting; type: cell-based; details: BaF3
Summary of the method: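 Ba/F3 cells deprived of IL-3 for 8 h, treated with compound 1 h before stimulation with IL-3 (2 ng/mL), and harvested at several times. Lysates immunoblotted for phospho-Erk, then stripped and reprobed for pan-Erk as loading control.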

[6] = tested on: BaF3; assay: Antiproliferative activity against IL3-stimulated mouse BA/F3 cells assessed as decrease in cell growth after 72 hrs by MTS assay; type: functional, cell-based
Summary of the method: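 Ba/F3 (IL-3-dependent murine pro-B line) seeded at 2×10⁴ cells/well in RPMI-1640 with 10% FBS and mouse IL-3 (1 ng/mL), plus compound at 100 or 200 μM or DMSO. Cell number read by MTS after 72 h.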

[7] = target: T1, Tyrosine-protein phosphatase non-receptor type 11 (Homo sapiens); assay: Binding affinity to SHP2 PTP domain assessed as quenching of enzyme fluorescence by fluorescence titration assay
Summary of the method: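 Tryptophan fluorescence quenching of GST-SHP-2 PTP domain held at 3 μM in 20 mM Tris-HCl pH 7.5, titrated with increasing compound. Excitation 295 nm, emission 360–500 nm. Compound-alone fluorescence subtracted. Intensities are relative, not corrected for detector response.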

[8] = target: T1, Tyrosine-protein phosphatase non-receptor type 11 (Homo sapiens); assay: Inhibition of GST-tagged SHP2 at 200 uM; summary of the method: as §1
[9] = target: Tyrosine-protein phosphatase non-receptor type 6 (Homo sapiens) (UniProt P29350); assay: Inhibition of GST-tagged SHP1
[10] = target: T4, Tyrosine-protein phosphatase non-receptor type 2 (Homo sapiens) (UniProt P17706); assay: Inhibition of GST-tagged TC-PTP
T4 sequence (whole entry): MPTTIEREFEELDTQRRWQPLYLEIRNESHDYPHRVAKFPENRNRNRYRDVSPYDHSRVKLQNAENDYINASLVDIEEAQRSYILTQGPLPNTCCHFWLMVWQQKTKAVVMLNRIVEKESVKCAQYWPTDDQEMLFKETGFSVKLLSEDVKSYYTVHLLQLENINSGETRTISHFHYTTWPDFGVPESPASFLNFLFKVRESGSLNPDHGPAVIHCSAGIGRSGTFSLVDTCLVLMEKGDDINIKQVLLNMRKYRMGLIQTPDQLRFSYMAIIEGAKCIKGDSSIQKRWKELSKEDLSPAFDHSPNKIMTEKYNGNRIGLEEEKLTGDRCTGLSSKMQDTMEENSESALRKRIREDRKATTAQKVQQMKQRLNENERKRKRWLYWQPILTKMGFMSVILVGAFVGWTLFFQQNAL

[11] = target: T5, Receptor-type tyrosine-protein phosphatase C (Homo sapiens) (UniProt P08575); assay: Inhibition of GST-tagged CD45
T5 sequence (whole entry): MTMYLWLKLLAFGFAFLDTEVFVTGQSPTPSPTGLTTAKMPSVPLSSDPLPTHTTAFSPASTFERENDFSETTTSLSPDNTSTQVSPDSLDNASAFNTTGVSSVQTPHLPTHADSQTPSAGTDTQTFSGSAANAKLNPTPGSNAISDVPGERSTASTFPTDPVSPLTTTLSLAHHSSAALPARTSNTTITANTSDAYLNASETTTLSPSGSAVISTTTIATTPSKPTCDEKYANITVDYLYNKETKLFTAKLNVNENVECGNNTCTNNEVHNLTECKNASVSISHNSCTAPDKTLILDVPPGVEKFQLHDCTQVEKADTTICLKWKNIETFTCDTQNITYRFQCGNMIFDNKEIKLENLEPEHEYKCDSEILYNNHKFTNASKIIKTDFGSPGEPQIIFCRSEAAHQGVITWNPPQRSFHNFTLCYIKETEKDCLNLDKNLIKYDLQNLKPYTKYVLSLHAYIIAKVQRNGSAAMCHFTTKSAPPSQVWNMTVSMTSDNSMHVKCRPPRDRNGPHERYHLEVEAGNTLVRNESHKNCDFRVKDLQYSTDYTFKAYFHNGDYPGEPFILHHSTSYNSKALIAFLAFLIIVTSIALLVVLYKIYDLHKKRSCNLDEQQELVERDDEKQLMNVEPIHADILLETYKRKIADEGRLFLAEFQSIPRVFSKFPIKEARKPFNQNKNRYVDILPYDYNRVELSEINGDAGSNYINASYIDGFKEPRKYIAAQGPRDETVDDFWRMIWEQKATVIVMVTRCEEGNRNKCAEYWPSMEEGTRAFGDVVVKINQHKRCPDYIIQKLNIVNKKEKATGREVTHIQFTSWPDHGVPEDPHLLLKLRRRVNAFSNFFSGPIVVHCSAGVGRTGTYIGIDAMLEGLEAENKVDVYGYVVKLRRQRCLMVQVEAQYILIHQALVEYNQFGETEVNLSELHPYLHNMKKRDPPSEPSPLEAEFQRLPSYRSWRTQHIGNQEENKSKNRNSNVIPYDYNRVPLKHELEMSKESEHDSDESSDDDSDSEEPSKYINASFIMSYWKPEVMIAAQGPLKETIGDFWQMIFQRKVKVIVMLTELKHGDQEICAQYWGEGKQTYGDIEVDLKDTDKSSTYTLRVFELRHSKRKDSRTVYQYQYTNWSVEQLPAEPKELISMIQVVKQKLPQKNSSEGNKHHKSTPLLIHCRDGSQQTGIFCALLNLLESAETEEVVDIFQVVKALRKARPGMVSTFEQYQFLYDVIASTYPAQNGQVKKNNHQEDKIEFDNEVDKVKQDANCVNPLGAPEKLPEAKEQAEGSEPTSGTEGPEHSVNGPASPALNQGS

Sequence of Tyrosine-protein phosphatase non-receptor type 6 (Homo sapiens) (P29350 whole entry): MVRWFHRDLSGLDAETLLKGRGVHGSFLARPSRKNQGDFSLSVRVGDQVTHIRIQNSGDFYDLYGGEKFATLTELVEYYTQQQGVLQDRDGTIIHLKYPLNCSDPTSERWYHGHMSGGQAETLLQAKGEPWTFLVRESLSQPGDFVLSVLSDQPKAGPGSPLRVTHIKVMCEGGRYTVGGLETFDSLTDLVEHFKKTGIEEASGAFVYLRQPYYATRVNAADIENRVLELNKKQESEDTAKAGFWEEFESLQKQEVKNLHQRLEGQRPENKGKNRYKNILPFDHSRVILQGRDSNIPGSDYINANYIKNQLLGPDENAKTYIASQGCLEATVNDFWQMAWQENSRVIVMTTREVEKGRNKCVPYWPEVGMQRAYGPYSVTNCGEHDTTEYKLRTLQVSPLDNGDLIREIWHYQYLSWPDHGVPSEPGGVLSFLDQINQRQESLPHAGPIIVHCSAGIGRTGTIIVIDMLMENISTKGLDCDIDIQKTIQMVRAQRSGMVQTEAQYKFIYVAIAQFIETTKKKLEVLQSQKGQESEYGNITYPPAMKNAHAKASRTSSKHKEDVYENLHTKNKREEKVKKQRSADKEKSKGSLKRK

Compound | inhibition [1] | Activity [2] | Activity [7] | also measured
NC(N)=NN[C@@H]1O[C@H](CO)[C@@H](O)[C@H](O)[C@H]1O | – | Dose-dependent effect | inactive | –
NNc1ccc(S(=O)(=O)O)cc1 | 70% | Dose-dependent effect | – | Activity [8]: Active; Activity [9]: Active; Activity [10]: inactive; Activity [11]: inactive
CCc1ccc(OCC(=O)Nc2ccc(S(N)(=O)=O)cc2)cc1 | – | Dose-dependent effect | inactive | –
CNC(=S)NNC(=O)CSCCS(=O)(=O)c1ccccc1 | – | Dose-dependent effect | inactive | –
CNC(=S)NNC(=O)c1csc(-c2cccs2)n1 | 40% | Dose-dependent effect | – | –
Cc1cc(C)c2c(c1)[nH]c1nnc(SCC(=O)NCc3cccs3)nc12 | 50% | Dose-dependent effect | Active | Activity [3]: Active; Activity [4]: Active; Activity [5]: Active

More lines, main results first:

inhibition [1] | Activity [2] | Activity [7] | Compound | also measured
55% | Dose-dependent effect | Active | NS(=O)(=O)c1ccc(CCNC(=O)c2ccc(Cn3c(=S)[nH]c4ccc(Br)cc4c3=O)cc2)cc1 | Activity [3]: Active; Activity [4]: Active; Activity [5]: Active; Activity [6]: Active
45% | Dose-dependent effect | – | O=C(CCCn1c(=O)c2cccn2c2cccnc21)NCc1ccccc1F | –
– | Dose-dependent effect | Active | CSc1ccc(C2C(C#N)=C(N)Oc3[nH]nc(-c4ccccc4Cl)c32)cc1 (stereo unspecified) | –
